Measurements reported in article PMC7531564 (mAbs, 2020).
Numbering of substitutions follows the chain as printed.

Tests used:
mouse cancer models = conditions: cited from earlier work
[1] = target: T1, ARG2-C0021158 Fab complex (Homo sapiens, UniProt P78540); assay: Isothermal titration calorimetry with ARG2-C0021158 Fab complex; format: binding; conditions: ARG2 + C0021158 Fab 1:1 mix, 20 µM each
T1 sequence (P78540 23-354): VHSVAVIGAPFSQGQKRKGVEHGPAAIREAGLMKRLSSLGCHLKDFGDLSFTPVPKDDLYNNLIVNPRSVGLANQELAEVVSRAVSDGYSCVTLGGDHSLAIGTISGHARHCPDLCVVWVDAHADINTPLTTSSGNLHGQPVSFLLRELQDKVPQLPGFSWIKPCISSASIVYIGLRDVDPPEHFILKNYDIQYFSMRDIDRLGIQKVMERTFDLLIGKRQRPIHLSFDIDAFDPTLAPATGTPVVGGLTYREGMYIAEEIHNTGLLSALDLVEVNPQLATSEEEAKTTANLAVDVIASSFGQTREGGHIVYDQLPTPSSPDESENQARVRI
In short: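 ITC on a MicroCal VP at 25°C. Recombinant human ARG2 and test Fab were mixed 1:1 at 20 µM each (ARG2 as monomer) and pre-incubated 1 h at 20°C. Boronic acid arginase-inhibitor ligand at 0.50 mM was then titrated in. Isotherms were fitted to a one-site binding model.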

human ARG2 = target: T2, human ARG2 (Homo sapiens, UniProt P78540); assay: Isothermal titration calorimetry with free ARG2; format: binding; conditions: KD (ITC), free ARG2 20 µM monomer, 25°C
T2 sequence (P78540 23-354): T1 sequence (P78540 23-354)
In short: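 ITC on a MicroCal VP at 25°C. A 750 µM (0.75 mM) boronic acid arginase-inhibitor ligand was titrated into 20 µM recombinant human ARG2 (monomer concentration). Thermograms were integrated, and isotherms were fitted to a one-site (one-to-one) binding model. Error was taken as a 68.3% confidence interval.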

[2] = tested on: CD3/CD28 co-stimulated T-cells; assay: In vitro T-cell proliferation assay; format: cell-based, human; conditions: ARG2 15 µg/ml; BrdU
In short: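 Human PBMCs were isolated from leukocyte cones by Ficoll gradient, and T cells were enriched by negative selection. 40000 cells/well in RPMI 1640 with 5% human serum albumin were activated with CD3/CD28 (1:40) for 45 min at 37°C, 5% CO2. Antibody titrations in TBS/NaCl were added for 30 min, then recombinant human trimeric ARG2 (15 µg/ml final). Incubation lasted 96 h total, with BrdU added at 78 h and read by ELISA. Data were expressed as % of control, with EC50 from a four-parameter fit.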

mRCC CL-19 cell line = conditions: high expressing ARG2 mRCC CL-19 cell line; cited from earlier work
[3] = target: biotinylated recombinant human ARG2 trimer (human, UniProt P78540, biotin (site not stated))
[4] = target: recombinant human Arginase 2 (ARG2) trimer, residues 23-354, C-terminal His6-tag (human, UniProt P78540); assay: crystal structure
crystal structure = target: the molecule itself; assay: crystal structure

Molecule: C[C@H](N)C(=O)N1C[C@H](CCCB(O)O)[C@](N)(C(=O)O)C1 [CB-1158]
- tumor growth (mouse cancer models; mouse cancer models): reduces tumor growth

Molecule: Cl.N[C@@H](CSCCB(O)O)C(=O)O [BEC, S-(2-Boronoethyl)-L-cysteine hydrochloride]
- binding to C0021158-bound ARG2 (ITC) [1]: no interaction
- Kd (human ARG2): ~7 µM

Molecule: NC(=NCCC[C@H](N)C(=O)O)NO [NHLA, N^G-hydroxy-L-arginine]
- restoration of ARG2-inhibited T-cell proliferation [2]: partially restore

Molecule: N=C(NO)NCC[C@H](N)C(=O)O [nor-NOHA, N^ω-hydroxy-nor-L-arginine]
- anti-tumor effect in vivo (mouse cancer models; in vivo mouse models): anti-tumor effects
- cell growth (mRCC CL-19 cell line): significantly suppressed cell growth

B1: C0021177 (antibody, V domains shown)
VH: EVQLLESGGGLVQPGGSLRLSCAASGFTFRYEVAAWVRQAPGKGLEWVSAISGPAPKGYYADSVKGRFTISRDNSKNTLYLQMNSLRAEDTAVYYCARLRADLGLYMDLWGRGTLVTVSS
VL: QSELTQPPTASAAPGQKVTISCSGSSSNIGNHYVSWYQQLPGTAPKLLIYDTTVLSSGIPDRFSGSKSGTSATLGITGLQTGDEADYYCGTWDELTSNLVFGGGTKLTVL
- Kd [3]: 0.000173 µM

B2: C0021158 Fab (Fab, V domains shown)
VH: B1 VH with A55I
VL: B1 VL with E3V, T9S, A10V, T52N, T53S, V54E, L55R, S56T, S57A, I59V
- stoichiometry N [4]: 3 Fab per ARG2 trimer

B3: recombinant human Arginase 2 (ARG2) trimer, residues 23-354, C-terminal His6-tag (enzyme, UniProt P78540 23-354, looked up)
chain: T1 sequence (P78540 23-354)
- stoichiometry N (crystal structure): 3
